Calls of active or inactive are those of the source. The calls are words filed in the database; no cut-off is given here.
Key:
[1] = Binding affinity to oligoribonucleotide ORN-G assessed as thermal stability by UV melting study
In short: (§1)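 Duplex melting curves were recorded by UV absorbance with temperature ramped at 1.0 °C/min. Each oligonucleotide was at 2.0 µM in 100 mM phosphate buffer (pH 7.0) containing 0.1 M NaCl.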

[2] = Binding affinity to oligoribonucleotide ORN-U assessed as thermal stability by UV melting study; in short: as §1
[3] = Binding affinity to oligoribonucleotide ORN-U assessed as formation of stable A form like duplex with ORN-U by UV spectroscopy
[4] = Binding affinity to oligoribonucleotide ORN-G assessed as photo-cross-linking efficiency with ORN-G after UVA irradiation of 1 min by time course photo cross linking study
[5] = Binding affinity to oligoribonucleotide ORN-U assessed as photo-cross-linking efficiency with ORN-U after UVA irradiation of 1 min by time course photo cross linking study
[6] = Binding affinity to oligoribonucleotide ORN-U assessed as photo cross linking activity by reversed phase HPLC
In short: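 Equimolar 2′-Ps-oligo and ORN (2.0 µM each) were denatured at 85 °C for 5 min and slowly cooled to 37 °C in 100 mM sodium phosphate (pH 7.0) with 0.1 M NaCl. Samples were irradiated with UVA (365 nm transilluminator, 1.6 mW/cm²) and analysed by C18 reversed-phase HPLC (TEAA pH 7.0/acetonitrile gradient, 40 °C oven) to follow intact ORN and cross-linked product.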

[7] = Binding affinity to oligoribonucleotide ORN-U assessed as intercalation by fluorescence spectroscopy
[8] = Binding affinity to oligoribonucleotide ORN-U assessed as photo-cross-linking efficiency with ORN-U after UVA irradiation of 120 min by time course photo cross linking study

SMILES | Tm [1] [°C] | Tm [2] [°C] | Activity [3] | photo-cross-linking efficiency [4] [%] | photo-cross-linking efficiency [5] [%] | Activity [6] | Activity [7] | Activity [8] [%]
Cc1cn([C@H]2C[C@H](OP(=O)(O)OC[C@H]3O[C@@H](n4cnc5c(N)ncnc54)C[C@@H]3OP(=O)(O)OC[C@H]3O[C@@H](n4ccc(N)nc4=O)C[C@@H]3OP(=O)(O)OC[C@H]3O[C@@H](n4cnc5c(=O)[nH]c(N)nc54)C[C@@H]3OP(=O)(O)OC[C@H]3O[C@@H](n4ccc(N)nc4=O)C[C@@H]3OP(=O)(O)OC[C@H]3O[C@@H](n4ccc(N)nc4=O)C[C@@H]3OP(=O)(O)OC[C@H]3O[C@@H](n4cnc5c(N)ncnc54)C[C@@H]3OP(=O)(O)OC[C@H]3O[C@@H](n4cnc5c(N)ncnc54)C[C@@H]3OP(=O)(O)OC[C@H]3O[C@@H](n4ccc(N)nc4=O)C[C@@H]3OP(=O)(O)OC[C@H]3O[C@@H](n4cnc5c(N)ncnc54)C[C@@H]3OP(=O)(O)OC[C@H]3O[C@@H](n4cnc5c(=O)[nH]c(N)nc54)C[C@@H]3OP(=O)(O)OC[C@H]3O[C@@H](n4ccc(N)nc4=O)C[C@@H]3OP(=O)(O)OC[C@H]3O[C@@H](n4cc(C)c(=O)[nH]c4=O)C[C@@H]3OP(=O)(O)OC[C@H]3O[C@@H](n4ccc(N)nc4=O)C[C@@H]3OP(=O)(O)OC[C@H]3O[C@@H](n4ccc(N)nc4=O)C[C@@H]3O)[C@@H](CO)O2)c(=O)[nH]c1=O | 58.9 | 67.3 | – | – | – | – | – | –
Cc1oc2c(C)c3oc(=O)cc(C)c3cc2c1COCCCO[C@@H]1[C@H](OP(=O)(O)OC[C@H]2O[C@@H](n3ccc(N)nc3=O)C[C@@H]2OP(=O)(O)OC[C@H]2O[C@@H](n3cnc4c(N)ncnc43)C[C@@H]2OP(=O)(O)OC[C@H]2O[C@@H](n3cnc4c(=O)[nH]c(N)nc43)C[C@@H]2OP(=O)(O)OC[C@H]2O[C@@H](n3ccc(N)nc3=O)C[C@@H]2OP(=O)(O)OC[C@H]2O[C@@H](n3cc(C)c(=O)[nH]c3=O)C[C@@H]2OP(=O)(O)OC[C@H]2O[C@@H](n3ccc(N)nc3=O)C[C@@H]2OP(=O)(O)OC[C@H]2O[C@@H](n3ccc(N)nc3=O)C[C@@H]2O)[C@@H](COP(=O)(O)O[C@H]2C[C@H](n3cnc4c(N)ncnc43)O[C@@H]2COP(=O)(O)O[C@H]2C[C@H](n3ccc(N)nc3=O)O[C@@H]2COP(=O)(O)O[C@H]2C[C@H](n3ccc(N)nc3=O)O[C@@H]2COP(=O)(O)O[C@H]2C[C@H](n3cnc4c(=O)[nH]c(N)nc43)O[C@@H]2COP(=O)(O)O[C@H]2C[C@H](n3ccc(N)nc3=O)O[C@@H]2COP(=O)(O)O[C@H]2C[C@H](n3cnc4c(N)ncnc43)O[C@@H]2COP(=O)(O)O[C@H]2C[C@H](n3cc(C)c(=O)[nH]c3=O)O[C@@H]2CO)O[C@H]1n1cnc2c(N)ncnc21 | 58.8 | 62.7 | Active | 9 | 50 | Active | Active | –
Cc1oc2c(C)c3oc(=O)cc(C)c3cc2c1COCCCCO[C@@H]1[C@H](OP(=O)(O)OC[C@H]2O[C@@H](n3ccc(N)nc3=O)C[C@@H]2OP(=O)(O)OC[C@H]2O[C@@H](n3cnc4c(N)ncnc43)C[C@@H]2OP(=O)(O)OC[C@H]2O[C@@H](n3cnc4c(=O)[nH]c(N)nc43)C[C@@H]2OP(=O)(O)OC[C@H]2O[C@@H](n3ccc(N)nc3=O)C[C@@H]2OP(=O)(O)OC[C@H]2O[C@@H](n3cc(C)c(=O)[nH]c3=O)C[C@@H]2OP(=O)(O)OC[C@H]2O[C@@H](n3ccc(N)nc3=O)C[C@@H]2OP(=O)(O)OC[C@H]2O[C@@H](n3ccc(N)nc3=O)C[C@@H]2O)[C@@H](COP(=O)(O)O[C@H]2C[C@H](n3cnc4c(N)ncnc43)O[C@@H]2COP(=O)(O)O[C@H]2C[C@H](n3ccc(N)nc3=O)O[C@@H]2COP(=O)(O)O[C@H]2C[C@H](n3ccc(N)nc3=O)O[C@@H]2COP(=O)(O)O[C@H]2C[C@H](n3cnc4c(=O)[nH]c(N)nc43)O[C@@H]2COP(=O)(O)O[C@H]2C[C@H](n3ccc(N)nc3=O)O[C@@H]2COP(=O)(O)O[C@H]2C[C@H](n3cnc4c(N)ncnc43)O[C@@H]2COP(=O)(O)O[C@H]2C[C@H](n3cc(C)c(=O)[nH]c3=O)O[C@@H]2CO)O[C@H]1n1cnc2c(N)ncnc21 | 60.2 | 64 | Active | – | – | – | Active | –
Cc1oc2c(C)c3oc(=O)cc(C)c3cc2c1CO[C@@H]1[C@H](OP(=O)(O)OC[C@H]2O[C@@H](n3ccc(N)nc3=O)C[C@@H]2OP(=O)(O)OC[C@H]2O[C@@H](n3cnc4c(N)ncnc43)C[C@@H]2OP(=O)(O)OC[C@H]2O[C@@H](n3cnc4c(=O)[nH]c(N)nc43)C[C@@H]2OP(=O)(O)OC[C@H]2O[C@@H](n3ccc(N)nc3=O)C[C@@H]2OP(=O)(O)OC[C@H]2O[C@@H](n3cc(C)c(=O)[nH]c3=O)C[C@@H]2OP(=O)(O)OC[C@H]2O[C@@H](n3ccc(N)nc3=O)C[C@@H]2OP(=O)(O)OC[C@H]2O[C@@H](n3ccc(N)nc3=O)C[C@@H]2O)[C@@H](COP(=O)(O)O[C@H]2C[C@H](n3cnc4c(N)ncnc43)O[C@@H]2COP(=O)(O)O[C@H]2C[C@H](n3ccc(N)nc3=O)O[C@@H]2COP(=O)(O)O[C@H]2C[C@H](n3ccc(N)nc3=O)O[C@@H]2COP(=O)(O)O[C@H]2C[C@H](n3cnc4c(=O)[nH]c(N)nc43)O[C@@H]2COP(=O)(O)O[C@H]2C[C@H](n3ccc(N)nc3=O)O[C@@H]2COP(=O)(O)O[C@H]2C[C@H](n3cnc4c(N)ncnc43)O[C@@H]2COP(=O)(O)O[C@H]2C[C@H](n3cc(C)c(=O)[nH]c3=O)O[C@@H]2CO)O[C@H]1n1cnc2c(N)ncnc21 | – | – | – | – | 3 | – | – | 35
Cc1oc2c(C)c3oc(=O)cc(C)c3cc2c1COCCO[C@@H]1[C@H](OP(=O)(O)OC[C@H]2O[C@@H](n3ccc(N)nc3=O)C[C@@H]2OP(=O)(O)OC[C@H]2O[C@@H](n3cnc4c(N)ncnc43)C[C@@H]2OP(=O)(O)OC[C@H]2O[C@@H](n3cnc4c(=O)[nH]c(N)nc43)C[C@@H]2OP(=O)(O)OC[C@H]2O[C@@H](n3ccc(N)nc3=O)C[C@@H]2OP(=O)(O)OC[C@H]2O[C@@H](n3cc(C)c(=O)[nH]c3=O)C[C@@H]2OP(=O)(O)OC[C@H]2O[C@@H](n3ccc(N)nc3=O)C[C@@H]2OP(=O)(O)OC[C@H]2O[C@@H](n3ccc(N)nc3=O)C[C@@H]2O)[C@@H](COP(=O)(O)O[C@H]2C[C@H](n3cnc4c(N)ncnc43)O[C@@H]2COP(=O)(O)O[C@H]2C[C@H](n3ccc(N)nc3=O)O[C@@H]2COP(=O)(O)O[C@H]2C[C@H](n3ccc(N)nc3=O)O[C@@H]2COP(=O)(O)O[C@H]2C[C@H](n3cnc4c(=O)[nH]c(N)nc43)O[C@@H]2COP(=O)(O)O[C@H]2C[C@H](n3ccc(N)nc3=O)O[C@@H]2COP(=O)(O)O[C@H]2C[C@H](n3cnc4c(N)ncnc43)O[C@@H]2COP(=O)(O)O[C@H]2C[C@H](n3cc(C)c(=O)[nH]c3=O)O[C@@H]2CO)O[C@H]1n1cnc2c(N)ncnc21 | 59.1 | 63.1 | Active | 7 | 75 | Active | Active | –
